High-throughput results: PubChem BioAssay, Johns Hopkins Ion Channel Center
Hits are enriched below; roughly 3.8% of the tested compounds scored in any of these assays.
Kir21 inh: blocks the mouse Kir2.1 inward-rectifier potassium channel; B-score at 10 µM; P35561; HEK293-Kir2.1, FluxOR thallium flux fluorescence; stronger effect = lower value; AID 1672; hit rate 0.85% among 310,000;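 active = fluorescence ratio B-score at or below minus 3 SD of library scores, with starting-brightness B-score within 2 SD, cut at about -4.2 in these data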;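 also: channel flux triggered by added potassium and thallium sulfate stimulus; B-score of peak minus minimum fluorescence over baseline after thallium stimulus; more negative B-score means stronger Kir2.1 block with less thallium influx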
Target sequence (P35561 whole entry, looked up): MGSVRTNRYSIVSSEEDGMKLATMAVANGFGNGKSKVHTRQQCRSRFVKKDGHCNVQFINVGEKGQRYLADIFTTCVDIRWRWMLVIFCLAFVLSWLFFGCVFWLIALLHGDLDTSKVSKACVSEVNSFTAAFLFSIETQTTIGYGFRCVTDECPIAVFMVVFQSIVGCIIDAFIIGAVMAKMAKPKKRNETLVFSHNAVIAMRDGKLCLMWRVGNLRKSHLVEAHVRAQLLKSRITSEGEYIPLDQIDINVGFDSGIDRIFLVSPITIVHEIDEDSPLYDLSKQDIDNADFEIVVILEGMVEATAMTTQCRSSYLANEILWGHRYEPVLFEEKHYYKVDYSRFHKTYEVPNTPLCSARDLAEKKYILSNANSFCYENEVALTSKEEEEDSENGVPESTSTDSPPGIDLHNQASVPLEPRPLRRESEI
KCNQ1 pot: human KCNQ1 channel potentiation or activation; CHO-K1 KCNQ1, thallium flux FluxOR fluorescence; stronger effect = higher value; B-score at 10 µM; hit rate 0.35% among 310,000; AID 2648;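 active = fluorescence ratio B-score, a plate-corrected score, at least three library SD, with initial intensity B-score within 5 SD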
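Assay system: CHO-K1 cells stably expressing KCNQ1. Medium: assay buffer for compound exposure, DMSO matched across wells. Timing: 37 °C overnight plating, 90-min dark dye load, 20-min compound pretreatment. Signal: kinetic FluxOR fluorescence, 10 s baseline plus 110 s post-stimulus.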
KCNK9 inh: inhibitors of human KCNK9 two-pore domain potassium channel; HEK293 KCNK9, FluxOR thallium flux fluorescence; stronger effect = lower value; B-score at 10 µM; hit rate 1.2% among 310,000; Q9NPC2; AID 488922;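 active = ratio B-score over 3 SD below the library mean, with starting fluorescence within 5 SD of its mean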;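 also: negative B-score means less thallium flux so channel inhibition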
KCNK3 block: human KCNK3 channel inhibition, primary screen; O14649; B-score at 10 µM; AID 602410; CHO-KCNK3 thallium flux, FluxOR fluorescence; stronger effect = lower value; hit rate 0.84% among 340,000;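 active = B-score under library mean minus 4 SD, starting fluorescence ratio at most library mean plus 5 SD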;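 also: more negative B-score means stronger inhibition of thallium flux through KCNK3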
KCNQ1 inh: human KCNQ1 channel inhibition. AID 2642. P51787. hit rate 1.3% among 310,000. CHO-K1 KCNQ1, FluxOR thallium flux fluorescence; stronger effect = higher value. B-score at 10 µM;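 active = compounds whose thallium flux B-score, printed positive for inhibition, exceeds three library SD while starting fluorescence stays within three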;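 also: channel opened by potassium depolarization with thallium stimulus after 20 min compound exposure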
hERG protect: shields human hERG channel from block by proarrhythmic agents | Q12809 | activation (rescue from dofetilide block), less the hit threshold, % at 10 µM | AID 1511 | CHO-hERG, FluxOR thallium flux, dofetilide IC70 present | hit rate 0.51% among 310,000;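 active = activation above the mean of controls blocked by dofetilide plus 5 SD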;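 also: thallium influx through hERG after potassium depolarization seen as dye fluorescence rise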
KCNK9 block conf: confirmation of human KCNK9 potassium channel inhibitors; shares compounds with KCNK9 inh; HEK293 KCNK9 cells, FluxOR thallium flux fluorescence; inhibition, % at 10 µM; hit rate 43% among 4,900;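 active = thallium signal inhibited by more than 5 SD of the compound-free buffer control wells, on both duplicate plates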
Kir21 sel: tests whether KCNK9 modulators also affect mouse Kir2.1; shares compounds with KCNK9 inh; Kir2.1 cells, FluxOR thallium flux fluorescence; inhibition, % at 10 µM; hit rate 4% among 4,900; AID 492993;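 active = thallium signal drop more than 5 SD beyond the mean of the no-compound control wells, seen in both duplicate plates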;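 also: signal is fluorescence rise after thallium addition divided by baseline fluorescence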
KCNK9 uninduced: second check of KCNK9 modulator effects in non-induced HEK293 cells. FluxOR thallium flux. shares compounds with KCNK9 inh. hit rate 40% among 4,900. inhibition, % at 10 µM. AID 492997;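 active = thallium signal drop beyond 5 SD of the untreated control mean, on both duplicate plates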
Hits are given with their value; i = inactive; nt = no result shown.

SMILES	Kir21 inh	KCNQ1 pot	KCNK9 inh	KCNK3 block	KCNQ1 inh	hERG protect	KCNK9 block conf	Kir21 sel	KCNK9 uninduced
CCOc1ccc(-c2nc(C#N)c(N3CCCCCC3)o2)cc1	i	i	-8.6	i	i	i	50%	i	40%
CCOC(=O)c1cc2c(ccn2C)n1CC(=O)N(C)C	i	i	i	i	i	i	nt	nt	nt
Cc1ccc(C)n1-n1c(C)nc2scc(-c3ccccc3)c2c1=O	i	i	i	i	i	i	nt	nt	nt
COC(=O)c1cccc(C23CC4(C2)[C@H](CN(Cc2ccc(C(F)(F)F)cc2)[C@@H]4c2ccccc2)C3c2ccc(C(F)(F)F)cc2)c1 (stereo not given in full)	i	i	i	nt	i	i	nt	nt	nt
O=C(COC(=O)c1cnccn1)Nc1cccc(F)c1	nt	nt	nt	i	nt	nt	nt	nt	nt
COc1cccc(/C=N/Nc2nc(Nc3ccccc3)nc(-n3nc(C)cc3C)n2)c1O	i	i	-10	i	i	i	43%	i	24%
CCn1nnc2sc3c(c2c1=O)CCC(C)C3 (stereo not given)	i	i	i	i	i	i	nt	nt	nt
COC(=O)CCNCCSc1nnc(-c2ccco2)n1Cc1ccccc1	i	i	i	i	i	i	nt	nt	nt
Cc1ccccc1C(=O)NC1CC2CCCC(C1)N2Cc1ccccc1 (stereo not given)	i	i	i	i	i	i	i	i	i
CCOc1ccccc1NC(=S)NNS(=O)(=O)c1c(C)cc(C)cc1C	i	i	i	i	i	i	nt	nt	nt
Cc1cc(Nc2ccc3c(c2)OCCO3)c2cccc(C)c2n1	i	i	i	i	i	i	nt	nt	nt
CCOC(=O)C1CCN(Cc2coc3c(Cl)cc(Cl)cc3c2=O)CC1	i	i	i	i	i	i	i	i	i
Cc1cccc(NS(=O)(=O)c2c(C)noc2C)c1	i	i	i	i	i	i	nt	nt	nt
Cn1cc(CN2CCCC(CO)(Cc3ccccc3)C2)c2ccccc21 (stereo not given)	i	i	i	i	i	i	i	i	28.5%
Cc1ccc(C2CC2C(=O)NNC(=S)Nc2cccc(Cl)c2)cc1 (stereo not given)	i	i	i	i	6	i	i	i	i
Cc1ccc(C2CC(c3cccs3)=NN2C(=O)CCl)cc1 (stereo not given)	i	i	i	i	i	i	nt	nt	nt
c1ccc(C2c3[nH]c4ccccc4c3CCN2Cc2cccn2-c2ccccn2)nc1 (stereo not given)	i	i	i	i	i	i	nt	nt	nt
COC(=O)c1sccc1NC(=S)N1CC(C)CC(C)C1 (stereo not given)	i	i	i	i	i	i	i	i	28%
c1ccc(-c2csc(N3CCCCCC3)n2)cc1	i	i	i	i	i	i	nt	nt	nt
O=C(NCc1ccccc1)c1onc(CSc2ccc(Cl)cc2)c1C(=O)NCC1CC1	i	i	i	i	i	i	i	i	i
N#C/C(=C\c1ccc(Sc2ccccc2)o1)c1nc2ccccc2[nH]1	i	i	i	i	i	i	nt	nt	nt
CCCCn1nnnc1SCC(=O)c1cc(Cl)ccc1OC	i	i	i	i	i	i	nt	nt	nt
COc1ccc(C(=O)N/N=c2\oc3ccccc3cc2C(=O)NCc2ccccc2)cc1	i	i	i	i	i	i	nt	nt	nt
O=C(Nc1ccc(NC(=O)c2cccc([N+](=O)[O-])c2)cc1)c1cccc([N+](=O)[O-])c1	i	i	i	i	i	i	nt	nt	nt
CC(=O)Nc1ccc(NC(=O)COC(=O)C2(c3ccc(Cl)cc3)CCCC2)cc1	i	i	i	i	i	i	nt	nt	nt
O=C(NCc1ccccc1)C1=C[C@H](c2ccc(Br)cc2)C[C@H](OCc2ccc(CO)cc2)O1	i	i	i	i	i	i	i	i	i
CC1CC(C)CN(C(=O)c2ccc(S(=O)(=O)N3CC(C)CC(C)C3)cc2)C1 (stereo not given)	i	i	i	i	i	i	i	i	i
CCc1cc(C(=O)N2CCCC(C(=O)c3ccc(Cl)cc3)C2)no1 (stereo not given)	i	i	i	i	i	i	i	i	i
COCc1ccc(C(=O)N2CCCC(C(=O)c3ccc(SC)cc3)C2)s1 (stereo not given)	i	i	i	i	i	i	i	i	i
